For experiment [1], the species on record is Rattus norvegicus. As to the kind of experiment: Maximum contractile response of thoracic aorta in albino Wistar rat after 30 min. The experiment is classed as functional. Conditions: for EC50: 0.5 h.
Experiment [2] concerns the target T1, Urotensin-2 receptor (Homo sapiens, UniProt Q9UKP6).
T1 sequence (Q9UKP6 whole entry): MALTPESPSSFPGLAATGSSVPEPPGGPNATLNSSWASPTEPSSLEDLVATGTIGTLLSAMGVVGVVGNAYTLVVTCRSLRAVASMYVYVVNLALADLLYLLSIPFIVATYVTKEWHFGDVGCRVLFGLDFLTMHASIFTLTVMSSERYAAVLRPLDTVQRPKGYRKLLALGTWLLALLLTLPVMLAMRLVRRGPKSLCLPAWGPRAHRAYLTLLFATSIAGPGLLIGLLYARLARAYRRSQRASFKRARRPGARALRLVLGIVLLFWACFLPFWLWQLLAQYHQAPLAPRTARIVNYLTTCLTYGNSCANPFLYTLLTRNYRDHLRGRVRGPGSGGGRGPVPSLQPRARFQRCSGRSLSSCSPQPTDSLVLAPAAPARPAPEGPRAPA
Put plainly: Displacement of [125I]urotensin 2 from human UT receptor expressed in CHO-K1 cells. The experiment is classed as cell-based. In general terms: In a radioligand displacement assay an active substance lowers the binding of a labelled ligand.

The species entered for experiment [3] is Rattus norvegicus. As to the kind of experiment: Maximum contractile response of thoracic aorta in albino Wistar rat in the presence of human urotensin 2 after 30 min. The format is functional. Particulars: 0.5 h. The essentials:
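Thoracic aorta from male albino Wistar rats (275–350 g), decapitated under ether anesthesia, was cut into paired strips in oxygenated Krebs–Henseleit and recorded isotonically under 5 mN load. The control strip received cumulative hU-II. The test strip received the antagonist for 30 min, then cumulative hU-II. KCl 80 mM at the end gave the maximal contraction. pK_B = log(dose ratio − 1) − log[antagonist], slope assumed −1.0, averaged over individual values. Competition was checked by Schild plot.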

The target of experiment [4] is T2, Urotensin-2 receptor (Rattus norvegicus, UniProt P49684).
T2 sequence (P49684 whole entry): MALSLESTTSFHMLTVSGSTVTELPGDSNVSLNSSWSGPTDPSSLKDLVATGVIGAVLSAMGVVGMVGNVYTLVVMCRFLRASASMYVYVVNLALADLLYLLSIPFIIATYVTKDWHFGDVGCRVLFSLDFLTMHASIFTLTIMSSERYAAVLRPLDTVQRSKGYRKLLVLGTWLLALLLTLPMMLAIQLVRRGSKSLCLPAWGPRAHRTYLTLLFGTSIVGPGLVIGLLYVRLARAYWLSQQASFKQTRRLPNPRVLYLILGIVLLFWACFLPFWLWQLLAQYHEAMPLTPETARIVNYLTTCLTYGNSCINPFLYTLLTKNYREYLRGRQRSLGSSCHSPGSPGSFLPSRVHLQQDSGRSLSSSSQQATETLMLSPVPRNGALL
Put plainly: Antagonist activity at rat UT receptor. The experiment is classed as functional. Conditions: read-out: pA2 (converted). A digest of the protocol:
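The control strip received cumulative hU-II. The test strip received the antagonist for 30 min, then cumulative hU-II. KCl 80 mM at the end gave the maximal contraction. pK_B = log(dose ratio − 1) − log[antagonist], slope assumed −1.0, averaged over individual values. Competition was checked by Schild plot.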

Activity calls are given as the source filed them. The calls are words filed in the database; no cut-off is given here.

From ChEMBL document CHEMBL1139480, “Urotensin-II receptor ligands. From agonist to antagonist activity” (J Med Chem, 2005) come the findings set out here.

As for `CC(C)[C@H](NC(=O)[C@@H]1CSSC(C)(C)[C@@H](NC(=O)[C@@H](N)CC(=O)O)C(=O)N[C@@H](Cc2ccccc2)C(=O)N[C@@H](Cc2c[nH]c3ccccc23)C(=O)N[C@@H](CCCN)C(=O)N[C@@H](Cc2ccc(O)cc2)C(=O)N1)C(=O)O`, in the experiment listed under Rattus norvegicus [1] (filed as partial agonist), the Activity result is “Partial agonist”.

One may read the Ki as the equilibrium dissociation constant of an inhibitor or competing ligand from its target. For `CC(C)[C@H](NC(=O)[C@@H]1CSSC(C)(C)[C@H](NC(=O)[C@@H](N)CC(=O)O)C(=O)N[C@@H](Cc2ccccc2)C(=O)N[C@H](Cc2c[nH]c3ccccc23)C(=O)N[C@H](CCCN)C(=O)N[C@@H](Cc2ccc(O)cc2)C(=O)N1)C(=O)O` [listing 1 of 2 here], at Urotensin-2 receptor [2], the Ki was 398 nM (antagonist).

A word on the Emax: it is the size of the effect at its maximum, as opposed to the concentration needed. `CC(C)[C@H](NC(=O)[C@@H]1CSSC(C)(C)[C@H](NC(=O)[C@@H](N)CC(=O)O)C(=O)N[C@@H](Cc2ccccc2)C(=O)N[C@H](Cc2c[nH]c3ccccc23)C(=O)N[C@H](CCCN)C(=O)N[C@@H](Cc2ccc(O)cc2)C(=O)N1)C(=O)O` [listing 2 of 2 here]: the Emax in the experiment listed under Rattus norvegicus [3] turned out to be 25%.

As for `CC(C)[C@H](NC(=O)[C@@H]1CSSC(C)(C)[C@@H](NC(=O)[C@@H](N)CC(=O)O)C(=O)N[C@@H](Cc2ccccc2)C(=O)N[C@H](Cc2c[nH]c3ccccc23)C(=O)N[C@@H](CCCN)C(=O)N[C@@H](Cc2ccc(O)cc2)C(=O)N1)C(=O)O`, the outcome in the experiment filed under Rattus norvegicus [1] was inactive.

With `CC(C)[C@H](NC(=O)[C@@H]1CSSC[C@@H](NC(=O)[C@@H](N)CC(=O)O)C(=O)N[C@@H](Cc2ccccc2)C(=O)N[C@@H](Cc2c[nH]c3ccccc23)C(=O)N[C@@H](CCCN)C(=O)N[C@@H](Cc2ccc(O)cc2)C(=O)N1)C(=O)O`, the Activity entry in the experiment listed under Rattus norvegicus [1] (filed as partial agonist) was “Partial agonist”.

As usually defined, the EC50 is the concentration at which the effect is half-maximal. High values mean a less potent agent, low ones a more potent agent. On to `CC(C)[C@H](NC(=O)[C@@H]1CSSC[C@H](NC(=O)[C@@H](N)CC(=O)O)C(=O)N[C@@H](Cc2ccccc2)C(=O)N[C@H](Cc2c[nH]c3ccccc23)C(=O)N[C@@H](CCCCN)C(=O)N[C@@H](Cc2ccc(O)cc2)C(=O)N1)C(=O)O` [listing 1 of 2 here], for which, on Urotensin-2 receptor [2], the Ki is on record as 1.26 nM (antagonist). This molecule also showed an EC50 in the experiment listed under Rattus norvegicus [1] of 63.1 nM.

`CC(C)[C@H](NC(=O)[C@@H]1CSSC[C@H](NC(=O)[C@@H](N)CC(=O)O)C(=O)N[C@@H](Cc2ccccc2)C(=O)N[C@H](Cc2c[nH]c3ccccc23)C(=O)N[C@@H](CCCN)C(=O)N[C@@H](Cc2ccc(O)cc2)C(=O)N1)C(=O)O`: at Urotensin-2 receptor [4], the Kb is recorded as 10 nM (antagonist). Moreover, on Urotensin-2 receptor [2], the Ki is reported as 12.6 nM (antagonist).

Take `CC(C)[C@H](NC(=O)[C@@H]1CSSC(C)(C)[C@H](NC(=O)[C@@H](N)CC(=O)O)C(=O)N[C@@H](Cc2ccccc2)C(=O)N[C@H](Cc2c[nH]c3ccccc23)C(=O)N[C@@H](CCCN)C(=O)N[C@@H](Cc2ccc(O)cc2)C(=O)N1)C(=O)O`: the Ki at Urotensin-2 receptor [2] is 2000 nM (antagonist). The outcome in the experiment filed under Rattus norvegicus [1] was inactive.

With `CC(C)[C@H](NC(=O)[C@@H]1CSSC(C)(C)[C@@H](NC(=O)[C@@H](N)CC(=O)O)C(=O)N[C@@H](Cc2ccccc2)C(=O)N[C@H](Cc2c[nH]c3ccccc23)C(=O)N[C@H](CCCN)C(=O)N[C@@H](Cc2ccc(O)cc2)C(=O)N1)C(=O)O`, the Activity entry in the experiment listed under Rattus norvegicus [1] (filed as partial agonist) is “Partial agonist”.

Turning to `CC(C)[C@H](NC(=O)[C@@H]1CSSC(C)(C)[C@H](NC(=O)[C@@H](N)CC(=O)O)C(=O)N[C@@H](Cc2ccccc2)C(=O)N[C@H](Cc2c[nH]c3ccccc23)C(=O)N[C@@H](CCCCN)C(=O)N[C@@H](Cc2ccc(O)cc2)C(=O)N1)C(=O)O` [listing 1 of 2 here], the Ki on Urotensin-2 receptor [2] was 1.26 nM (antagonist). The same molecule showed an EC50 in the experiment filed under Rattus norvegicus [1] of 63.1 nM.

On to `CC(C)[C@H](NC(=O)[C@@H]1CSSC(C)(C)[C@H](NC(=O)[C@@H](N)CC(=O)O)C(=O)N[C@@H](Cc2ccccc2)C(=O)N[C@@H](Cc2c[nH]c3ccccc23)C(=O)N[C@@H](CCCN)C(=O)N[C@@H](Cc2ccc(O)cc2)C(=O)N1)C(=O)O` [listing 1 of 2 here], for which the Ki at Urotensin-2 receptor [2] is recorded as 15.8 nM (antagonist).

On to `CC(C)[C@H](NC(=O)[C@@H]1CSSC[C@H](NC(=O)[C@@H](N)CC(=O)O)C(=O)N[C@@H](Cc2ccccc2)C(=O)N[C@@H](Cc2c[nH]c3ccccc23)C(=O)N[C@@H](CCCCN)C(=O)N[C@@H](Cc2ccc(O)cc2)C(=O)N1)C(=O)O` [listing 1 of 2 here], for which the Emax in the experiment filed under Rattus norvegicus [3] turned out to be 100%.

For `CC(C)[C@H](NC(=O)[C@@H]1CSSC[C@H](NC(=O)[C@@H](N)CC(=O)O)C(=O)N[C@@H](Cc2ccccc2)C(=O)N[C@@H](Cc2c[nH]c3ccccc23)C(=O)N[C@@H](CCCN)C(=O)N[C@@H](Cc2ccc(O)cc2)C(=O)N1)C(=O)O` [listing 1 of 2 here], the Kb on Urotensin-2 receptor [4] was 50.1 nM (antagonist). The Ki on Urotensin-2 receptor [2] is on record as 10 nM (antagonist).

Regarding `CC(C)[C@H](NC(=O)[C@@H]1CSSC(C)(C)[C@H](NC(=O)[C@@H](N)CC(=O)O)C(=O)N[C@@H](Cc2ccccc2)C(=O)N[C@@H](Cc2c[nH]c3ccccc23)C(=O)N[C@@H](CCCN)C(=O)N[C@@H](Cc2ccc(O)cc2)C(=O)N1)C(=O)O` [listing 2 of 2 here], the Emax in the experiment listed under Rattus norvegicus [3] is 22%.

In the experiment listed under Rattus norvegicus [1], `CC(C)[C@H](NC(=O)[C@@H]1CSSC(C)(C)[C@H](NC(=O)[C@@H](N)CC(=O)O)C(=O)N[C@@H](Cc2ccccc2)C(=O)N[C@@H](Cc2c[nH]c3ccccc23)C(=O)N[C@@H](CCCCN)C(=O)N[C@@H](Cc2ccc(O)cc2)C(=O)N1)C(=O)O` [listing 1 of 2 here] showed an EC50 of 0.251 nM.

As for `CC(C)[C@H](NC(=O)[C@@H]1CSSC(C)(C)[C@H](NC(=O)[C@@H](N)CC(=O)O)C(=O)N[C@@H](Cc2ccccc2)C(=O)N[C@H](Cc2c[nH]c3ccccc23)C(=O)N[C@@H](CCCCN)C(=O)N[C@@H](Cc2ccc(O)cc2)C(=O)N1)C(=O)O` [listing 2 of 2 here], the Emax in the experiment listed under Rattus norvegicus [3] was 33%.

For the molecule `CC(C)[C@H](NC(=O)[C@@H]1CSSC[C@H](NC(=O)[C@@H](N)CC(=O)O)C(=O)N[C@@H](Cc2ccccc2)C(=O)N[C@@H](Cc2c[nH]c3ccccc23)C(=O)N[C@@H](CCCCN)C(=O)N[C@@H](Cc2ccc(O)cc2)C(=O)N1)C(=O)O` [listing 2 of 2 here], in the experiment listed under Rattus norvegicus [1], it took 2.51 nM to reach a half-maximal effect (EC50).

Take `CC(C)[C@H](NC(=O)[C@@H]1CSSC[C@@H](NC(=O)[C@@H](N)CC(=O)O)C(=O)N[C@@H](Cc2ccccc2)C(=O)N[C@H](Cc2c[nH]c3ccccc23)C(=O)N[C@@H](CCCN)C(=O)N[C@@H](Cc2ccc(O)cc2)C(=O)N1)C(=O)O`: the outcome in the experiment listed under Rattus norvegicus [1] was inactive.

`CC(C)[C@H](NC(=O)[C@@H]1CSSC(C)(C)[C@H](NC(=O)[C@@H](N)CC(=O)O)C(=O)N[C@@H](Cc2ccccc2)C(=O)N[C@@H](Cc2c[nH]c3ccccc23)C(=O)N[C@@H](CCCCN)C(=O)N[C@@H](Cc2ccc(O)cc2)C(=O)N1)C(=O)O` [listing 2 of 2 here]: the Emax in the experiment listed under Rattus norvegicus [3] turned out to be 97%.

As to `CC(C)[C@H](NC(=O)[C@@H]1CSSC[C@H](NC(=O)[C@@H](N)CC(=O)O)C(=O)N[C@@H](Cc2ccccc2)C(=O)N[C@@H](Cc2c[nH]c3ccccc23)C(=O)N[C@@H](CCCN)C(=O)N[C@@H](Cc2ccc(O)cc2)C(=O)N1)C(=O)O` [listing 2 of 2 here], in the experiment listed under Rattus norvegicus [3], the Emax was 36%.

In the case of `CC(C)[C@H](NC(=O)[C@@H]1CSSC[C@H](NC(=O)[C@H](CC(=O)O)NC(=O)[C@@H]2CCCN2C(=O)[C@@H](NC(=O)[C@@H](N)CCC(=O)O)[C@@H](C)O)C(=O)N[C@@H](Cc2ccccc2)C(=O)N[C@@H](Cc2c[nH]c3ccccc23)C(=O)N[C@@H](CCCCN)C(=O)N[C@@H](Cc2ccc(O)cc2)C(=O)N1)C(=O)O` [HUMAN UROTENSIN II], the Emax in the experiment listed under Rattus norvegicus [3] worked out at 100%. Also, the EC50 in the experiment listed under Rattus norvegicus [1] is 5.01 nM.

As to `CC(C)[C@H](NC(=O)[C@@H]1CSSC[C@H](NC(=O)[C@@H](N)CC(=O)O)C(=O)N[C@@H](Cc2ccccc2)C(=O)N[C@H](Cc2c[nH]c3ccccc23)C(=O)N[C@@H](CCCCN)C(=O)N[C@@H](Cc2ccc(O)cc2)C(=O)N1)C(=O)O` [listing 2 of 2 here], in the experiment filed under Rattus norvegicus [3], the Emax was determined as 42%.
